DNMT1 inh – DNMT1 (human) enzyme inhibition; inhibition (reported as % activation of signal), % at 10 µM; P26358; DNMT1 molecular beacon, Hinp1I cleavage, fluorescence; 360,000 tested, 0.83% active; in the data active means inhibition above about 50%
SUMO1 PPI mod – alters human SUMO1 binding to SIM partners; inhibition, % at 20 µM; AID 602429; 360,000 tested, 0.33% active; SUMO1 binding to a labelled peptide, TR-FRET, 1 h; in the data active means inhibition above about 37%
Target sequence (P63165 whole entry, looked up): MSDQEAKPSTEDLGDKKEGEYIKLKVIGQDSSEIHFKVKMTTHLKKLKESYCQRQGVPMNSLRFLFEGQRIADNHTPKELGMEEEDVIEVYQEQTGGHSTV
STEP block – STEP (human) phosphatase inhibition; P54829; recombinant STEP, OMFP fluorogenic substrate, fluorescence; inhibition, % at 20 µM; 360,000 tested, 0.25% active;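 active means inhibition at 20 µM, scaled per plate between control wells, above about 37%, limit read from the data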;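 further: 0% = DMSO with enzyme and substrate and 100% = substrate only without enzyme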
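System: STEP (striatal-enriched tyrosine phosphatase) enzyme, cell-free; medium: Bis-Tris pH 6.0 buffer with DTT, detergent; dosing: 20 µM, 1% DMSO; times: reaction 20 min, ambient temperature; detection: fluorescence, 480/540 nm; read-out basis: normalized % inhibition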
LMPTP block – LMPTP (human) inhibition | P24666 | recombinant LMPTP-A, OMFP fluorogenic substrate, fluorescence intensity | inhibition, % at 20 µM | 360,000 tested, 0.22% active;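 active means compounds that cut the enzyme signal by at least half of the control window in the single-dose screen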;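 further: plate controls were DMSO wells with enzyme plus substrate for no effect and substrate without enzyme for full effect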
Target sequence (P24666 whole entry, looked up): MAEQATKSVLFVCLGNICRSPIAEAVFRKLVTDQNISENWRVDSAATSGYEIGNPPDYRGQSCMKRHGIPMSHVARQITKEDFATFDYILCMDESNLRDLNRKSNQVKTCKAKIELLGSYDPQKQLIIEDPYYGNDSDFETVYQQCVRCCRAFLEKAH
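test system = LMPTP-A | amount = 0.625 nM LMPTP-A final | reagent = fluorogenic phosphatase substrate OMFP at 400 µM final | incubation = 50 min at room temperature | benchmarks = no-enzyme low control, uninhibited high control | medium = Bis-Tris pH 6.0, DTT, detergent | signal = fluorescence intensity of OMFP turnover product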
Scp-1 inhibitor – blocks human Scp-1 phosphatase activity. Recombinant Scp1, phosphopeptide, malachite green phosphate absorbance. 340,000 tested, 0.88% active. inhibition, % at 20 µM. Q9GZU7;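 active means inhibition above about 50% at 20 µM, limit read from the data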;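 further: plate controls were DMSO wells with enzyme for no effect and wells lacking enzyme for full effect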
Target sequence (Q9GZU7 76-261 limits assumed): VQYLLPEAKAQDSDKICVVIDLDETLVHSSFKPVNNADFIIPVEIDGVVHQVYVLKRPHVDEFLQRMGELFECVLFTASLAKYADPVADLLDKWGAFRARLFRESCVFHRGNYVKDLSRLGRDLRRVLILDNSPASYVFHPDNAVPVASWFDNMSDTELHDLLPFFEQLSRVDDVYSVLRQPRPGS
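Test system: SCP-1 phosphatase catalytic domain, residues 76-261; measured by: colorimetric phosphate reagent with accelerator and stabiliser, absorbance at 630 nm; timing: enzyme reaction 45 min at room temperature, colour 5 min, stabilisation 30 min; also added: Phosphorylated 17-residue peptide substrate; compound dosing: one concentration, 20 µM, with 1.0% DMSO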
The depositor's hits bear a star; . = no result given; + = active, no number. In the library only some 1.7% were active in any assay of this set; here they are far more common.

SMILES	DNMT1 inh	SUMO1 PPI mod	STEP block	LMPTP block	Scp-1 inhibitor
CC(C)OCP(=O)(c1ccccc1)c1ccccc1	3.8	50.8*	-0.8	-1.2	-3.7
COCP(=O)(c1ccccc1)c1ccccc1	3.9	4.7	-3.5	0.0	-6.3
CC(=O)OCC(=O)Nc1ccc([N+](=O)[O-])cc1Cl	1.9	-24.2	1.5	-1.6	-15.2
Cc1ccc[n+](C2C(c3ccc([N+](=O)[O-])cc3)C(C#N)=C([S-])NC2(O)C2CC2)c1 (configuration not stated)	4.0	-9.8	2.3	17.0	6.4
CCOC(=O)CN1C(=O)S/C(=C/c2ccc(N3CCCCC3)o2)C1=O	6.4	-40.9	-10.2	-1.2	10.7
COc1cccc2nc3c(C(=O)NCCN(C)C)cccc3cc12	59.8*	-34.1	-2.6	1.9	4.7
O=C1CCCN1CCCNc1nc(NCc2ccccc2)nc2ccsc12	6.8	2.4	-0.4	67.5*	.
c1ccc(CNc2c3ccccc3nc3ccccc23)cc1	67.2*	-22.5	2.5	60.8*	-11.0
Cc1ccc(NC(=O)CNc2cccc(Br)c2)cc1S(=O)(=O)N1CCOCC1	-10.1	3.4	-4.8	1.4	-7.3
CCc1ccc(N(CC(=O)NC2CC2)S(=O)(=O)c2ccc(C)cc2)cc1	0.8	2.3	-0.2	-0.3	-5.5
COc1ccc(C(=O)/C(C#N)=N/Nc2ccc([N+](=O)[O-])cc2)cc1	-2.4	-60.8	95.8*	73.4*	65.6*
CC(=O)Nc1ccc(C(=O)Nc2nc(-c3cccnc3)cs2)cc1	-4.0	59.5*	11.7	5.5	8.3
O=C(CCNS(=O)(=O)c1ccc(Br)cc1)NC1CCCCC1	0.9	1.0	-1.8	0.3	2.6
COC(=O)c1cc(C(=O)OC)n(Cc2ccc(Cl)cc2Cl)n1	4.8	4.3	1.4	-0.1	-6.5
NC(=O)C1CCCN(C(=O)CCC(=O)c2cccs2)C1 (configuration not stated)	1.7	-7.4	-3.2	0.3	-2.7
CN(C)c1ccc(NC(=O)CSc2nnc(-c3ccco3)c(-c3ccco3)n2)cc1	-8.4	-8.5	3.6	26.8	-3.4
Cc1ccc(-c2nc(CN3CCCC(C(=O)N4CCOCC4)C3)c(C)o2)cc1 (configuration not stated)	-2.6	-4.6	-3.5	-0.3	7.0
CC1=C(C(=O)N2CCCCCC2)CC(CC(=O)NCCCCc2ccccc2)C(=O)N1CCC1=CCCCC1 (configuration not stated)	.	6.9	.	3.5	.
N=c1c2c3c(sc2nc2n1CCCCC2)CCCCC3	4.0	3.9	42.0*	0.2	-2.0
COc1cc(-c2ccc(Nc3ccccc3C(=O)O)c(OC)c2)ccc1Nc1ccccc1C(=O)O	108.5*	60.8*	0.9	7.0	70.5*
COC(=O)CCNC(=O)c1ccc2nc(Cc3ccc(OC)cc3)oc2c1	-3.8	0.6	2.9	-1.1	-3.9
COc1cc(/C=C/C(=O)OCC(=O)N2CCCc3ccccc32)ccc1OC(F)F	-1.7	-5.8	-4.0	1.6	-0.8
C/C(N)=C(/C#N)C(=O)CSc1nc2ccccc2c(=O)n1Cc1ccc(F)cc1	34.0	0.4	24.1	17.5	72.6*
O=C(O)C1Nc2c(Cl)cc(Cl)cc2C2C=CCC12 (configuration not stated)	88.1*	103.0*	41.2*	87.5*	72.4*
O=c1oc2cc(O)ccc2cc1-c1nc2c(s1)CCc1ccccc1-2	+	-7.0	-37.2	0.9	-7.8
SMILES	DNMT1 inh	SUMO1 PPI mod	STEP block	LMPTP block	Scp-1 inhibitor
COc1cc(C(=O)NNC(=O)CNC(=O)C2CCCCC2)ccc1OC(C)C	3.1	-2.9	-2.7	-0.4	-21.0
COc1ccc(Sc2ccc(/C=C3\C(=O)NN(c4ccccc4)C3=O)o2)cc1	55.6*	7.3	7.5	4.4	35.2
CC(=O)NCCNc1nc(NCc2ccccc2)nc2ccsc12	1.4	2.8	-3.9	28.6	.
CCn1cc(C(=O)O)c(=O)c2cc(F)c(N3CCN(S(=O)(=O)c4ccc5c(c4)OCCO5)CC3)cc21	-1.3	4.8	-0.4	61.7*	0.6
CC1CC(C)C[N+](=C2C=C(N3CCCC3)CC(C)(C)C2)C1 (configuration not stated)	5.0	2.4	0.5	-0.3	96.4*
CCc1nc2ccc(C(=O)Nc3cccc(OC)c3)cn2c1N(C)CCCc1ccccc1	-25.0	8.2	-1.2	5.5	.

Source: PubChem
